Assay results from ChEMBL document CHEMBL5724801, “EUbOPEN Chemogenomics Library - Multiplex” (2024).
Where “and” joins values, the source holds several entries; their conditions need not be identical. Equal entries are not always repeated.

Tested on: U2OS
Assay: Multiplex assay against U2OS
Type: toxicity, cell-based
Details: human
Outline: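 Live cells carried four stains from seeding: Hoechst33342, BioTracker Green Microtubule Cytoskeleton Dye, MitoTracker Red and Annexin V Alexa Fluor 680. They were imaged on a CQ1 microscope at 37°C and 5% CO2 after compound addition. Using CellPathfinder machine-learning gating, cells were split into Hoechst high-intensity objects or normal cells, normal cells into healthy, pyknosed or fragmented nuclei, and pyknosed cells into mitotic or apoptotic; tubulin, mitochondrial-mass and membrane-permeability phenotypes are per cents of healthy-nucleus cells.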

[1] = 12 h, 1 µM, compound concentration 1 uM
[2] = 12 h, 10 µM, compound concentration 10 uM
[3] = 24 h, 1 µM, compound concentration 1 uM
[4] = 24 h, 10 µM, compound concentration 10 uM
[5] = 48 h, 1 µM, compound concentration 1 uM
[6] = 48 h, 10 µM, compound concentration 10 uM

For COc1ccc2c(c1OCc1ccccc1)C[C@@H](C(=O)O)N(C(=O)C(c1ccccc1)c1ccccc1)C2 [OLODANRIGAN], the “Population Apoptotic (%)” value [1] was 82% and 66%, the “Population Fragmented Nuclei (%)” value [1] was 31% and 18% and the “Population Healthy Nuclei (%)” value [1] was 59% and 75%. The “Population Hoechst High Intensity Objects (%)” value [1] was 2% and 3%, the “Population Membrane Permeable-Phenotype (%)” value [1] was 4% and 6% and the “Population Mitochondria Different-Phenotype (%)” value [1] was 0% and 4%. The “Population Mitotic Cells (%)” value [1] was 17% and 33%, the “Population Normal (%)” value [1] was 97% and 96% and the “Population Pyknosed Nuclei (%)” value [1] was 8% and 5%. The “Population Tubulin-Different-Phenotype (%)” value [1] was 1% and 2%, the “Total Cell Count” value [1] was 286 and 112 and the “Population Apoptotic (%)” value [2] was 78% and 81%. For the same compound, the “Population Fragmented Nuclei (%)” value [2] was 30% and 26%, the “Population Healthy Nuclei (%)” value [2] was 64% and 63% and the “Population Hoechst High Intensity Objects (%)” value [2] was 1% and 0%. The “Population Membrane Permeable-Phenotype (%)” value [2] was 6% and 2%, the “Population Mitochondria Different-Phenotype (%)” value [2] was 1% and the “Population Mitotic Cells (%)” value [2] was 21% and 18%. The “Population Normal (%)” value [2] was 98% and 99%, the “Population Pyknosed Nuclei (%)” value [2] was 5% and 10% and the “Population Tubulin-Different-Phenotype (%)” value [2] was 2%. The “Total Cell Count” value [2] was 273 and 110, the “Population Apoptotic (%)” value [3] was 87% and 55% and the “Population Fragmented Nuclei (%)” value [3] was 25% and 18%. The “Population Healthy Nuclei (%)” value [3] was 64% and 74%, the “Population Hoechst High Intensity Objects (%)” value [3] was 0% and 2% and the “Population Membrane Permeable-Phenotype (%)” value [3] was 2% and 9%. For the same compound, the “Population Mitochondria Different-Phenotype (%)” value [3] was 0% and 6%, the “Population Normal (%)” value [3] was 99% and 97% and the “Population Pyknosed Nuclei (%)” value [3] was 10% and 6%. For the same compound, the “Population Tubulin-Different-Phenotype (%)” value [3] was 2% and 5%, the “Total Cell Count” value [3] was 311 and 143 and the “Population Apoptotic (%)” value [4] was 83% and 50%. For the same compound, the “Population Fragmented Nuclei (%)” value [4] was 27% and 22%, the “Population Healthy Nuclei (%)” value [4] was 66% and 72% and the “Population Hoechst High Intensity Objects (%)” value [4] was 1% and 0%. For the same compound, the “Population Membrane Permeable-Phenotype (%)” value [4] was 4%, the “Population Mitochondria Different-Phenotype (%)” value [4] was 0% and 1% and the “Population Normal (%)” value [4] was 98% and 100%. The “Population Pyknosed Nuclei (%)” value [4] was 5% and 4%, the “Population Tubulin-Different-Phenotype (%)” value [4] was 1% and 2% and the “Total Cell Count” value [4] was 318 and 123. The “Population Apoptotic (%)” value [5] was 91% and 78%, the “Population Fragmented Nuclei (%)” value [5] was 22% and 14% and the “Population Healthy Nuclei (%)” value [5] was 70% and 77%. For the same compound, the “Population Hoechst High Intensity Objects (%)” value [5] was 3% and 4%, the “Population Membrane Permeable-Phenotype (%)” value [5] was 4% and 3% and the “Population Mitochondria Different-Phenotype (%)” value [5] was 1% and 3%. The “Population Mitotic Cells (%)” value [5] was 8% and 21%, the “Population Normal (%)” value [5] was 96% and 95% and the “Population Pyknosed Nuclei (%)” value [5] was 7%. For the same compound, the “Population Tubulin-Different-Phenotype (%)” value [5] was 2%, the “Total Cell Count” value [5] was 483 and 184 and the “Population Apoptotic (%)” value [6] was 88% and 85%. The “Population Fragmented Nuclei (%)” value [6] was 20% and 18%, the “Population Healthy Nuclei (%)” value [6] was 71% and 77% and the “Population Hoechst High Intensity Objects (%)” value [6] was 1%. For the same compound, the “Population Membrane Permeable-Phenotype (%)” value [6] was 5% and 7%, the “Population Mitochondria Different-Phenotype (%)” value [6] was 1% and 6% and the “Population Mitotic Cells (%)” value [6] was 11% and 14%. The “Population Normal (%)” value [6] was 98%, the “Population Pyknosed Nuclei (%)” value [6] was 8% and 4% and the “Population Tubulin-Different-Phenotype (%)” value [6] was 3% and 5%. The “Total Cell Count” value [6] was 451 and 163.

In the case of Cl.Cl.OCCOCCN1CCN(C(c2ccccc2)c2ccc(Cl)cc2)CC1 (configuration not stated) [HYDROXYZINE HYDROCHLORIDE], the “Population Apoptotic (%)” value [1] is reported as 60% and 80%, the “Population Fragmented Nuclei (%)” value [1] is reported as 29% and 13% and the “Population Healthy Nuclei (%)” value [1] is reported as 61% and 78%. For the same compound, the “Population Hoechst High Intensity Objects (%)” value [1] was 0% and 1%, the “Population Membrane Permeable-Phenotype (%)” value [1] was 11% and 9% and the “Population Mitochondria Different-Phenotype (%)” value [1] was 4% and 6%. For the same compound, the “Population Mitotic Cells (%)” value [1] was 40% and 20%, the “Population Normal (%)” value [1] was 99% and 98% and the “Population Pyknosed Nuclei (%)” value [1] was 9% and 7%. For the same compound, the “Population Tubulin-Different-Phenotype (%)” value [1] was 7% and 8%, the “Total Cell Count” value [1] was 208 and 139 and the “Population Apoptotic (%)” value [2] was 58% and 88%. For the same compound, the “Population Fragmented Nuclei (%)” value [2] was 20% and 26%, the “Population Healthy Nuclei (%)” value [2] was 66% and the “Population Hoechst High Intensity Objects (%)” value [2] was 1% and 2%. The “Population Membrane Permeable-Phenotype (%)” value [2] was 9% and 5%, the “Population Mitochondria Different-Phenotype (%)” value [2] was 10% and 7% and the “Population Normal (%)” value [2] was 98% and 97%. For the same compound, the “Population Pyknosed Nuclei (%)” value [2] was 13% and 6%, the “Population Tubulin-Different-Phenotype (%)” value [2] was 6% and 7% and the “Total Cell Count” value [2] was 316 and 141. The “Population Apoptotic (%)” value [3] was 96% and 77%, the “Population Fragmented Nuclei (%)” value [3] was 25% and 9% and the “Population Healthy Nuclei (%)” value [3] was 63% and 77%. The “Population Hoechst High Intensity Objects (%)” value [3] was 1% and 2%, the “Population Membrane Permeable-Phenotype (%)” value [3] was 8% and 5% and the “Population Mitochondria Different-Phenotype (%)” value [3] was 4% and 1%. The “Population Normal (%)” value [3] was 98% and 97%, the “Population Pyknosed Nuclei (%)” value [3] was 10% and 12% and the “Population Tubulin-Different-Phenotype (%)” value [3] was 7% and 1%. For the same compound, the “Total Cell Count” value [3] was 232 and 148, the “Population Apoptotic (%)” value [4] was 73% and 61% and the “Population Fragmented Nuclei (%)” value [4] was 23% and 31%. For the same compound, the “Population Healthy Nuclei (%)” value [4] was 63% and 60%, the “Population Hoechst High Intensity Objects (%)” value [4] was 2% and the “Population Membrane Permeable-Phenotype (%)” value [4] was 10% and 12%. For the same compound, the “Population Mitochondria Different-Phenotype (%)” value [4] was 8% and 13%, the “Population Mitotic Cells (%)” value [4] was 26% and 38% and the “Population Normal (%)” value [4] was 97%. For the same compound, the “Population Pyknosed Nuclei (%)” value [4] was 12% and 7%, the “Population Tubulin-Different-Phenotype (%)” value [4] was 4% and 9% and the “Total Cell Count” value [4] was 359 and 168. For the same compound, the “Population Apoptotic (%)” value [5] was 89% and 90%, the “Population Fragmented Nuclei (%)” value [5] was 24% and 14% and the “Population Healthy Nuclei (%)” value [5] was 62% and 76%. The “Population Hoechst High Intensity Objects (%)” value [5] was 2%, the “Population Membrane Permeable-Phenotype (%)” value [5] was 4% and 5% and the “Population Mitochondria Different-Phenotype (%)” value [5] was 3%. The “Population Mitotic Cells (%)” value [5] was 10%, the “Population Normal (%)” value [5] was 97% and the “Population Pyknosed Nuclei (%)” value [5] was 13% and 8%. The “Population Tubulin-Different-Phenotype (%)” value [5] was 4% and 0%, the “Total Cell Count” value [5] was 300 and 230 and the “Population Apoptotic (%)” value [6] was 83%. For the same compound, the “Population Fragmented Nuclei (%)” value [6] was 17% and 27%, the “Population Healthy Nuclei (%)” value [6] was 68% and 64% and the “Population Hoechst High Intensity Objects (%)” value [6] was 2% and 5%. For the same compound, the “Population Membrane Permeable-Phenotype (%)” value [6] was 8% and 10%, the “Population Mitochondria Different-Phenotype (%)” value [6] was 6% and 5% and the “Population Mitotic Cells (%)” value [6] was 16%. For the same compound, the “Population Normal (%)” value [6] was 97% and 94%, the “Population Pyknosed Nuclei (%)” value [6] was 13% and 8% and the “Population Tubulin-Different-Phenotype (%)” value [6] was 4% and 5%. The “Total Cell Count” value [6] was 456 and 231.

CN(C)C(=O)Cn1cc(-c2ccc(-c3cncc4ccccc34)cc2)cn1 was tested, and the “Population Apoptotic (%)” value [1] was 68% and 69%, the “Population Fragmented Nuclei (%)” value [1] was 22% and 18% and the “Population Healthy Nuclei (%)” value [1] was 68% and 69%. For the same compound, the “Population Hoechst High Intensity Objects (%)” value [1] was 3% and 0%, the “Population Membrane Permeable-Phenotype (%)” value [1] was 8% and 6% and the “Population Mitochondria Different-Phenotype (%)” value [1] was 4% and 2%. For the same compound, the “Population Mitotic Cells (%)” value [1] was 31% and 30%, the “Population Normal (%)” value [1] was 96% and 99% and the “Population Pyknosed Nuclei (%)” value [1] was 9% and 11%. The “Population Tubulin-Different-Phenotype (%)” value [1] was 5% and 3%, the “Total Cell Count” value [1] was 240 and 110 and the “Population Apoptotic (%)” value [2] was 66% and 100%. For the same compound, the “Population Fragmented Nuclei (%)” value [2] was 21% and 18%, the “Population Healthy Nuclei (%)” value [2] was 67% and 75% and the “Population Hoechst High Intensity Objects (%)” value [2] was 5% and 3%. For the same compound, the “Population Membrane Permeable-Phenotype (%)” value [2] was 20% and 22%, the “Population Mitochondria Different-Phenotype (%)” value [2] was 12% and 19% and the “Population Normal (%)” value [2] was 94% and 96%. The “Population Pyknosed Nuclei (%)” value [2] was 10% and 5%, the “Population Tubulin-Different-Phenotype (%)” value [2] was 14% and 23% and the “Total Cell Count” value [2] was 205 and 98. For the same compound, the “Population Apoptotic (%)” value [3] was 100% and 90%, the “Population Fragmented Nuclei (%)” value [3] was 21% and 15% and the “Population Healthy Nuclei (%)” value [3] was 69% and 76%. The “Population Hoechst High Intensity Objects (%)” value [3] was 3% and 1%, the “Population Membrane Permeable-Phenotype (%)” value [3] was 5% and 8% and the “Population Mitochondria Different-Phenotype (%)” value [3] was 2% and 6%. The “Population Mitotic Cells (%)” value [3] was 0% and 9%, the “Population Normal (%)” value [3] was 96% and 98% and the “Population Pyknosed Nuclei (%)” value [3] was 8%. The “Population Tubulin-Different-Phenotype (%)” value [3] was 4%, the “Total Cell Count” value [3] was 278 and 127 and the “Population Apoptotic (%)” value [4] was 54% and 80%. The “Population Fragmented Nuclei (%)” value [4] was 25% and 11%, the “Population Healthy Nuclei (%)” value [4] was 64% and 84% and the “Population Hoechst High Intensity Objects (%)” value [4] was 3% and 2%. For the same compound, the “Population Membrane Permeable-Phenotype (%)” value [4] was 19% and 16%, the “Population Mitochondria Different-Phenotype (%)” value [4] was 9% and 15% and the “Population Mitotic Cells (%)” value [4] was 45% and 20%. For the same compound, the “Population Normal (%)” value [4] was 96% and 97%, the “Population Pyknosed Nuclei (%)” value [4] was 9% and 4% and the “Population Tubulin-Different-Phenotype (%)” value [4] was 10% and 14%. The “Total Cell Count” value [4] was 244 and 110, the “Population Apoptotic (%)” value [5] was 87% and 88% and the “Population Fragmented Nuclei (%)” value [5] was 18% and 20%. The “Population Healthy Nuclei (%)” value [5] was 69% and 67%, the “Population Hoechst High Intensity Objects (%)” value [5] was 2% and 3% and the “Population Membrane Permeable-Phenotype (%)” value [5] was 6% and 12%. The “Population Mitochondria Different-Phenotype (%)” value [5] was 3% and 9%, the “Population Mitotic Cells (%)” value [5] was 12% and 11% and the “Population Normal (%)” value [5] was 97% and 96%. The “Population Pyknosed Nuclei (%)” value [5] was 12% and 11%, the “Population Tubulin-Different-Phenotype (%)” value [5] was 4% and 9% and the “Total Cell Count” value [5] was 333 and 163. For the same compound, the “Population Apoptotic (%)” value [6] was 74% and 92%, the “Population Fragmented Nuclei (%)” value [6] was 22% and 21% and the “Population Healthy Nuclei (%)” value [6] was 62% and 68%. The “Population Hoechst High Intensity Objects (%)” value [6] was 2%, the “Population Membrane Permeable-Phenotype (%)” value [6] was 15% and 20% and the “Population Mitochondria Different-Phenotype (%)” value [6] was 8% and 14%. For the same compound, the “Population Normal (%)” value [6] was 97%, the “Population Pyknosed Nuclei (%)” value [6] was 14% and 9% and the “Population Tubulin-Different-Phenotype (%)” value [6] was 8% and 16%. The “Total Cell Count” value [6] was 302 and 149.
